Here are results for two compounds from ChEMBL document CHEMBL4414558, “Dehydroabietylamine Ureas and Thioureas as Tyrosyl-DNA Phosphodiesterase 1 Inhibitors That Enhance the Antitumor Effect of Temozolomide on Glioblastoma Cells” (J Nat Prod, 2019).

The target in experiment [1] is Tyrosyl-DNA phosphodiesterase 1 (Homo sapiens, UniProt Q9NUW8, H493R). The experiment is described as follows: Inhibition of recombinant TDP1 H493R mutant (unknown origin) using 5'-(5,6 FAM-aac gtc agg gtc ttc c-BHQ1)-3' as substrate measured every 55 secs for 8 mins by fluorescence based assay. The method, boiled down:
(§1)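 Purified TDP1, either wild-type or the H493R mutant, tested against the fluorogenic substrate. The IC50 is the compound concentration that cuts enzyme activity by 50%.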

The test system of the next experiment is A549. The experiment is described as follows: Cytotoxicity activity against human A549 cells assessed as reduction in cell viability incubated for 72 hrs by MTT assay. The experiment is classed as cell-based. The settings on record: A549, 72 h. A general note: Tetrazolium assays rely on reduction of a dye to a coloured formazan, in cell work by metabolically active cells.

In experiment [2] the test system is U-87 MG. The experiment is described as follows: Potentiation of TMZ-induced cytotoxicity against human U87MG cells assessed as cell viability at 100 uM incubated for 72 hrs in presence of 2500 uM TMZ by MTT assay (reference value: 100%). The experiment is classed as functional, U-87MG ATCC.
For experiment [3], the system named is SNB-19. The experiment in a line: Potentiation of TMZ-induced cytotoxicity against human SNB19 cells assessed as cell viability at 100 uM incubated for 72 hrs in presence of 1250 uM TMZ by MTT assay (Rvb =100%). The experiment is classed as functional.
A short description of experiment [4]: Cytotoxicity activity against human SK-MEL-8 cells assessed as reduction in cell viability incubated for 72 hrs by MTT assay. The experiment is classed as cell-based.
In experiment [5] the test system is SNB-19. The experiment is described as follows: Potentiation of TMZ-induced cytotoxicity against human SNB19 cells assessed as cell viability at 75 uM incubated for 72 hrs in presence of 2000 uM TMZ by MTT assay (Rvb =100%). The experiment is classed as functional.
The test system of experiment [6] is U-87 MG. The experiment in a line: Cytotoxicity activity against human U87MG cells assessed as reduction in cell viability incubated for 72 hrs by MTT assay. The experiment is classed as cell-based, U-87MG ATCC.
The test system of experiment [7] is U-87 MG. The experiment is described as follows: Potentiation of TMZ-induced cytotoxicity against human U87MG cells assessed as reduction in cell viability at 100 uM incubated for 72 hrs in presence of 2000 uM TMZ by MTT assay relative to TMZ alone. The experiment is classed as functional, U-87MG ATCC.
Experiment [8] concerns U-87 MG. The experiment is described as follows: Potentiation of TMZ-induced cytotoxicity against human U87MG cells assessed as reduction in cell viability at 100 uM incubated for 72 hrs in presence of 2500 uM TMZ by MTT assay relative to TMZ alone. The experiment is classed as functional, U-87MG ATCC.
Experiment [9] concerns U-87 MG. The experiment is described as follows: Potentiation of TMZ-induced cytotoxicity against human U87MG cells assessed as combination index at 100 uM incubated for 72 hrs in presence of 2000 uM TMZ by MTT assay. Format: functional, U-87MG ATCC.
The subject of experiment [10] is SNB-19. The experiment in a line: Cytotoxicity activity against human SNB19 cells assessed as reduction in cell viability incubated for 72 hrs by MTT assay. The experiment is classed as cell-based. The settings on record: SNB-19, 72 h.
Experiment [11] deals with Poly [ADP-ribose] polymerase 1 (Homo sapiens) (UniProt P09874). The experiment in a line: Inhibition of PARP1 (unknown origin) assessed as residual activity at 100 uM relative to control.
The subject of experiment [12] is SNB-19. The experiment in a line: Potentiation of TMZ-induced cytotoxicity against human SNB19 cells assessed as reduction in cell viability at 100 uM incubated for 72 hrs in presence of 1250 uM TMZ by MTT assay relative to TMZ alone. The experiment is classed as functional.
Experiment [13] in a line: Cytotoxicity activity against human MDA-MB cells assessed as reduction in cell viability incubated for 72 hrs by MTT assay. The experiment is classed as cell-based.
The subject of experiment [14] is U-87 MG. The experiment in a line: Potentiation of TMZ-induced cytotoxicity against human U87MG cells assessed as combination index at 100 uM incubated for 72 hrs in presence of 2500 uM TMZ by MTT assay. The experiment is classed as functional, U-87MG ATCC.
For experiment [15], the system named is SNB-19. The experiment is described as follows: Potentiation of TMZ-induced cytotoxicity against human SNB19 cells assessed as combination index at 75 uM incubated for 72 hrs in presence of 2000 uM TMZ by MTT assay. Format: functional.
The target of experiment [16] is Tyrosyl-DNA phosphodiesterase 1 (Homo sapiens, UniProt Q9NUW8). The experiment is described as follows: Inhibition of recombinant TDP1 (unknown origin) using 5'-(5,6 FAM-aac gtc agg gtc ttc c-BHQ1)-3' as substrate measured every 55 secs for 8 mins by fluorescence based assay. A digest of the protocol:
as §1

The test system of the next experiment is T98G. The experiment in a line: Cytotoxicity activity against human T98G cells assessed as reduction in cell viability incubated for 72 hrs by MTT assay. Format: cell-based.
In experiment [17] the test system is U-87 MG. The experiment in a line: Potentiation of TMZ-induced cytotoxicity against human U87MG cells assessed as cell viability at 100 uM incubated for 72 hrs in presence of 2000 uM TMZ by MTT assay (reference value: 100%). The experiment is classed as functional, U-87MG ATCC.
Experiment [18] deals with SNB-19. The experiment is described as follows: Potentiation of TMZ-induced cytotoxicity against human SNB19 cells assessed as reduction in cell viability at 75 uM incubated for 72 hrs in presence of 2000 uM TMZ by MTT assay relative to TMZ alone. The experiment is classed as functional.
For experiment [19], the system named is SNB-19. The experiment is described as follows: Potentiation of TMZ-induced cytotoxicity against human SNB19 cells assessed as combination index at 100 uM incubated for 72 hrs in presence of 1250 uM TMZ by MTT assay. The experiment is classed as functional.
The target of experiment [20] is Poly [ADP-ribose] polymerase 2 (Homo sapiens) (UniProt Q9UGN5). The experiment in a line: Inhibition of PARP2 (unknown origin) assessed as residual activity at 100 uM relative to control.
Another experiment relates to U-937. The experiment is described as follows: Cytotoxicity activity against human U937 cells assessed as reduction in cell viability incubated for 72 hrs by MTT assay. Format: cell-based. The settings on record: U-937, 72 h.
The subject of the next experiment is MCF7. The experiment in a line: Cytotoxicity activity against human MCF7 cells assessed as reduction in cell viability incubated for 72 hrs by MTT assay. The experiment is classed as cell-based. The settings on record: MCF7, 72 h.
Another experiment relates to WI-38. The experiment in a line: Cytotoxicity activity against human WI38 cells assessed as reduction in cell viability incubated for 72 hrs by MTT assay. Format: cell-based. The conditions noted are these: WI-38, 72 h.

Chain of Poly [ADP-ribose] polymerase 1 (Homo sapiens) (P09874 whole entry): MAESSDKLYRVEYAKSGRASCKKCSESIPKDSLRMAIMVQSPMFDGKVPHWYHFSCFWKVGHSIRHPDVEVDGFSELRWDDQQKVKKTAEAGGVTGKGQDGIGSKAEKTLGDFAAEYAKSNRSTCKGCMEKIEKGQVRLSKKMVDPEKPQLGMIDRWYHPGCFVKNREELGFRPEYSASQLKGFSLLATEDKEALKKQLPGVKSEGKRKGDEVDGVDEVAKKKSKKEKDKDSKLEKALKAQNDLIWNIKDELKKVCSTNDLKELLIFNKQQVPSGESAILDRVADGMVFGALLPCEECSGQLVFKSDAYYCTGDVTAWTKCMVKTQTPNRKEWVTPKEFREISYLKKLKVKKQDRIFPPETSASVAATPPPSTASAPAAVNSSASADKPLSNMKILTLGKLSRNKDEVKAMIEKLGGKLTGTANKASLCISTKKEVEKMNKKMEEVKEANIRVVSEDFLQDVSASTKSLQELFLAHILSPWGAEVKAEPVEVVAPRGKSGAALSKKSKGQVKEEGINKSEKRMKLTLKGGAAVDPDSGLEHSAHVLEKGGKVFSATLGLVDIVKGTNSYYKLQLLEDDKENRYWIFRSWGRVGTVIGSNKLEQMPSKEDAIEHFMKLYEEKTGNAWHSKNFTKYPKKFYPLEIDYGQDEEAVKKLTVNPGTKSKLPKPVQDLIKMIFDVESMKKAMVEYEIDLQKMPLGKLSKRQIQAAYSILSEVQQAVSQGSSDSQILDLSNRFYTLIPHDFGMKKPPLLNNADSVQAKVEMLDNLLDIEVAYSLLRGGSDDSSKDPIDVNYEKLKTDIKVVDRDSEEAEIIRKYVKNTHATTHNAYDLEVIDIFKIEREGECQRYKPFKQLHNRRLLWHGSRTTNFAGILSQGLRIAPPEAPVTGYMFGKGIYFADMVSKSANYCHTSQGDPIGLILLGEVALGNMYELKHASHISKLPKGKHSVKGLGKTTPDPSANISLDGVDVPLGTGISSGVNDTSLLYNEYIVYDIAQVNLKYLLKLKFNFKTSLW
Chain of Tyrosyl-DNA phosphodiesterase 1 (Homo sapiens, UniProt Q9NUW8) (Q9NUW8 whole entry): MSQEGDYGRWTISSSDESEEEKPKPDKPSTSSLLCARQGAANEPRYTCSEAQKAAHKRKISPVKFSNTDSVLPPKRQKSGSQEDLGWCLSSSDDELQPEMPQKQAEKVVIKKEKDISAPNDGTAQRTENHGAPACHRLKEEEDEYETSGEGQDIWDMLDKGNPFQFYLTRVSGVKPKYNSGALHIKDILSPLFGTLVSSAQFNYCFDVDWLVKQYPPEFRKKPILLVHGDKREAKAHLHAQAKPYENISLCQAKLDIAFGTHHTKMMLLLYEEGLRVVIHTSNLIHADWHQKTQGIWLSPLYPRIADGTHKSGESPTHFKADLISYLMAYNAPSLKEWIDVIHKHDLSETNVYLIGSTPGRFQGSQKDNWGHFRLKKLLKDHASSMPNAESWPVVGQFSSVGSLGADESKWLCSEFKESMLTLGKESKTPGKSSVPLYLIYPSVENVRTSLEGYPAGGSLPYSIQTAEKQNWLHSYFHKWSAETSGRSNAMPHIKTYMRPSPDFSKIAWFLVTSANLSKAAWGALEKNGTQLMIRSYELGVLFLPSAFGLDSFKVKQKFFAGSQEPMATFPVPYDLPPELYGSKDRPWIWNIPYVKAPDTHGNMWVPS
Chain of Poly [ADP-ribose] polymerase 2 (Homo sapiens) (Q9UGN5 whole entry): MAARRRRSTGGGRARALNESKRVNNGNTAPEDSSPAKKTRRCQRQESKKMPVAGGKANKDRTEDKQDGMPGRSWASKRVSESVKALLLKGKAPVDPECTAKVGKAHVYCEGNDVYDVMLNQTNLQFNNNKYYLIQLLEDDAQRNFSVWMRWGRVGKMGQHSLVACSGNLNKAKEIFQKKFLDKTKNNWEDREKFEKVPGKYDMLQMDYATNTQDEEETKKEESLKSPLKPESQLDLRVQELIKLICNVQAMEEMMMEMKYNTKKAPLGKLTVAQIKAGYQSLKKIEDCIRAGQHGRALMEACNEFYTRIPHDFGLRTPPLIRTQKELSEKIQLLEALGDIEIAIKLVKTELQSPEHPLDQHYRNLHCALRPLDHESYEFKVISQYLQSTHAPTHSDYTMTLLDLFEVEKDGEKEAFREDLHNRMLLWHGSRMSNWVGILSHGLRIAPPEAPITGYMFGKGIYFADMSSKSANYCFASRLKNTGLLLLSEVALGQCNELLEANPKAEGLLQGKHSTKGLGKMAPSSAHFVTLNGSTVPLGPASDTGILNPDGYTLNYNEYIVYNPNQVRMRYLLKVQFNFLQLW
Chain of Tyrosyl-DNA phosphodiesterase 1 (Homo sapiens, UniProt Q9NUW8, H493R) (Q9NUW8 whole entry H493R): as the sequence (Q9NUW8 whole entry) above, with H493R counted along it

On to `CC(C)c1ccc2c(c1)CC[C@H]1[C@](C)(CNC(=O)NC34CC5CC(CC(C5)C3)C4)CCC[C@]21C`, for which the IC50 is 19.3 µM in [1]; above 100 µM in the experiment with A549; above 100 µM in experiment [4]; above 100 µM in the experiment on U-87 MG [6]; above 100 µM in the experiment with SNB-19 [10]; above 100 µM in experiment [13]. Also, the figures for the half-inhibitory concentration (IC50) (in experiment [16]; with T98G) were 0.1 µM and above 100 µM, respectively. The Activity in the experiment on U-87 MG [2] turned out to be 58.2%; in the experiment with SNB-19 [3] it was 61.3%; with SNB-19 [5] it was 63.7%; in [11], 79%; in the experiment with U-87 MG [17], 72%; in experiment [20] it was 107%. Further, the “fold change (FC)” value in the experiment with U-87 MG [7] was 1.4; with U-87 MG [8], 1.7; in the experiment with SNB-19 [12] it was 1.6; in the experiment with SNB-19 [18], 1.6. Also, the CI in the experiment with U-87 MG [9] is recorded as 0.44; in the experiment on U-87 MG [14], 0.43; in the experiment with SNB-19 [15], 0.13; in the experiment on SNB-19 [19], 0.25.
Consider `Cc1ccc(NC(=O)NC[C@]2(C)CCC[C@]3(C)c4ccc(C(C)C)cc4CC[C@@H]23)cc1NC(=O)NC[C@]1(C)CCC[C@]2(C)c3ccc(C(C)C)cc3CC[C@@H]12`, for which the IC50 is 5.4 µM in experiment [1]; above 100 µM in the experiment on A549; above 100 µM in experiment [4]; above 100 µM in the experiment on U-87 MG [6]; above 100 µM in the experiment with U-937; above 100 µM in the experiment with SNB-19 [10]. The 50% inhibitory concentration (IC50) in experiment [13] is above 100 µM; in the experiment with MCF7 it was above 100 µM; in experiment [16] it was 0.11 µM; with T98G, above 100 µM; in the experiment with WI-38, above 100 µM. The Activity in the experiment on U-87 MG [2] was found to be 82.1%; in the experiment with SNB-19 [3], 99.5%; in the experiment with SNB-19 [5], 84.4%; in [11] it was 83%; with U-87 MG [17], 100.7%; in experiment [20], 135%. Also, the “fold change (FC)” value in the experiment with U-87 MG [8] and in the experiment with SNB-19 [18] was 1.2 each time. Further, the CI was determined as 1.03 in the experiment with U-87 MG [9], 0.63 in the experiment with U-87 MG [14], 0.27 in the experiment with SNB-19 [15] and 0.99 in the experiment on SNB-19 [19].

The IC50 is the point on the concentration scale where inhibition reaches its midpoint.
